XiGFP reactiv – reactivates the inactive X chromosome in mouse fibroblasts. XiGFP mouse fibroblasts, % GFP-positive cells imaging, 3 d; cells co-treated with 5-aza-dC sensitizer; scaled so ellipticine positive control = 100%. hit rate 0.055% among 360,000. activation, % at 7.58 µM;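 active = mean normalized replicate activation at least 10% and every replicate at or above 10%; inconclusive = only one of the two criteria met; inactive = mean below 10% and not all replicates reach 10%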
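Schedule: 3 d treatment, 15 min room-temperature fixation; system: 68-5-11 XiGFP fibroblast line; buffer or medium: DMEM plus 5-aza-dC sensitizer; control set: ellipticine 6 µM positive control; compound: one concentration, pinned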
Cneo AK release – causes C. neoformans cell lysis; adenylate kinase release luminescence, 4 h; normalised: neutral wells 0, clomiphene wells 100; lysis activity, % at 15 µM; hit rate 0.2% among 360,000;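 active = mean lysis activity across replicates of at least 80%, whatever share of replicates individually reach that level; inactive = mean lysis activity below 80%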
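Material: C. neoformans cells; Schedule: 4 h static compound exposure, 37 °C, read 1 h post-reagent; Measured by: adenylate kinase release luminescence; Read-out: signal increase indicating cell lysis; Controls: Clomiphene as positive lysis control.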
DENV2 CPE rescue – DENV2-induced cell death inhibition; DENV2-infected cells, cytopathic effect rescue, plate reader; CPE inhibition, % at 9.99 µM; hit rate 1.7% among 350,000; AID 651640; in the data active = CPE inhibition above about 20%, passing the limit was not always enough; inconclusive = no clear call, values can overlap the other calls; tested in BHK-21 cells
C2C12 statin – suppressors of simvastatin-induced myotoxicity in C2C12 myotubes; ATP luminescence, 48 h; scaled: DMSO 0, geranylgeraniol control 100; rescue of ATP level, % at 7.49 µM; hit rate 0.78% among 330,000; AID 602340;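 active = mean ATP rescue above about 67%, or every replicate alone reaching that limit, limit read from the data, passing the limit was not always enough; inconclusive = no clear call, values can overlap the other calls; inactive = mean under the limit and some replicate under it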;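 also: myotubes were challenged with 10 µM simvastatin during compound exposure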
Numbers stand for hits. Most compounds without a hit are left out; they make up all but 2.1% or so of the library.

For C[C@@H]1CN([C@H](C)CO)C(=O)c2cccc(NS(=O)(=O)c3ccc(F)cc3)c2O[C@H]1CN(C)Cc1ccncc1 the results were XiGFP reactiv inactive, Cneo AK release inactive, DENV2 CPE rescue inactive and C2C12 statin inactive.
COc1ccc2c3c([nH]c2c1)[C@@H](CO)N(C(=O)c1cccc(F)c1)CC31CN(S(=O)(=O)c2cccs2)C1 was read as XiGFP reactiv inactive.
C[C@@H]1CN([C@H](C)CO)C(=O)c2cc(-c3ccncc3)cnc2O[C@@H]1CN(C)C(=O)C1CCCCC1 was read as XiGFP reactiv inactive and DENV2 CPE rescue inactive.
Screening COc1cc(Cl)ccc1NC(=O)COc1ccccc1C(=O)N1CCN(c2ccc(O)cc2)CC1 returned Cneo AK release inactive and C2C12 statin 121.8.
Screening C[C@@H]1CN(C)C(=O)Cc2ccccc2O[C@@H]1CN(C)C(=O)OC(C)(C)C returned XiGFP reactiv inactive.
`Cc1c(C(=O)N2CCOCC2)oc2ccc(S(=O)(=O)N3CCCC3)cc12` gave Cneo AK release inactive and C2C12 statin 121.0.
CN(C)C(=O)c1cccc(-c2ccc3c(c2)[C@@H]2[C@@H](CCN2C(=O)c2cccnc2)[C@H](CO)N3)c1 was read as XiGFP reactiv inactive, Cneo AK release inactive, DENV2 CPE rescue inactive and C2C12 statin inactive.
`COc1ccc(S(=O)(=O)N(C)C[C@H]2Oc3c(NC(=O)Nc4ccc5c(c4)OCO5)cccc3C(=O)N([C@H](C)CO)C[C@H]2C)cc1` gave XiGFP reactiv inactive, Cneo AK release inactive and DENV2 CPE rescue inactive.
Screening CC(=O)N(C)C[C@H]1Oc2cc(C#CC(C)C)ccc2S(=O)(=O)N([C@H](C)CO)C[C@H]1C returned XiGFP reactiv inactive, Cneo AK release inactive, DENV2 CPE rescue inactive and C2C12 statin inactive.
Cc1ccc(S(=O)(=O)NNC2=NCCCCC2)cc1 was read as XiGFP reactiv inactive, Cneo AK release inactive, DENV2 CPE rescue inactive and C2C12 statin 92.
Screening COCC(=O)N1CC2(C1)[C@@H](c1ccccc1)[C@@H](CO)N2C(=O)c1ccccc1 returned XiGFP reactiv inactive and DENV2 CPE rescue 27.
Screening Cc1cc(C)n2c(NC3CCCC3)c(-c3cccnc3)nc2n1 returned XiGFP reactiv inactive and DENV2 CPE rescue 22.1.
Screening CCOC(=O)/C=C(\C)Nc1cc(C)nn1-c1ccccc1 returned Cneo AK release inactive and C2C12 statin 127.
Screening O=C(COc1cccc(C(F)(F)F)c1)Nc1ccc(S(=O)(=O)N2CCCC2)cc1 returned Cneo AK release inactive, DENV2 CPE rescue inactive and C2C12 statin 116.
COc1cc(NC(=O)c2ccc3c(SCC(=O)O)c4c(nc3c2)CCC4)cc(OC)c1OC was read as XiGFP reactiv inactive, Cneo AK release inactive, DENV2 CPE rescue inactive and C2C12 statin inactive.
Screening Cc1noc(C)c1S(=O)(=O)Nc1cccc2c1O[C@H](CN(C)S(=O)(=O)c1ccccc1)[C@H](C)CN([C@H](C)CO)C2=O returned XiGFP reactiv inactive, Cneo AK release inactive, DENV2 CPE rescue 54.3 and C2C12 statin inactive.
For COc1cccc(-c2ccc3c(c2)[C@H]2[C@H](CCN2S(=O)(=O)c2ccccc2C)[C@H](CO)N3)c1 the results were XiGFP reactiv inactive, Cneo AK release inactive, DENV2 CPE rescue 38.6 and C2C12 statin inactive.
Screening O=C(C1CCOCC1)N1CC[C@@H]2[C@H]1c1cc(Br)ccc1N[C@@H]2CO returned XiGFP reactiv inactive, Cneo AK release 87, DENV2 CPE rescue inactive and C2C12 statin inactive.
`COc1ccc(S(=O)(=O)N2CC3(CN(Cc4ccccc4OC)[C@H](CO)c4[nH]c5cc(OC)ccc5c43)C2)cc1` gave XiGFP reactiv inactive and DENV2 CPE rescue inactive.
`COCC(=O)N1CC2(CCN(C(=O)c3ccccn3)CC2)c2c(n(C)c3cc(OC)ccc23)[C@H]1CO` gave XiGFP reactiv inactive and DENV2 CPE rescue inactive.
For Cc1cccc(N(C)c2cc(C)nc3nc(C)nn23)c1 the results were XiGFP reactiv inactive, Cneo AK release inactive, DENV2 CPE rescue 29 and C2C12 statin inactive.
For Cc1ccc(S(=O)(=O)N(C)C[C@@H]2Oc3ccc(NC(=O)Nc4ccc(C(F)(F)F)cc4)cc3C(=O)N([C@H](C)CO)C[C@H]2C)cc1 the results were XiGFP reactiv inactive, Cneo AK release inactive, DENV2 CPE rescue inactive and C2C12 statin inactive.
Screening COCC(=O)Nc1ccc2c(c1)[C@H]1C[C@@H](CC(=O)O)O[C@@H](CO)[C@H]1O2 returned XiGFP reactiv inactive and DENV2 CPE rescue 43.
`COCC#Cc1ccc([C@H]2[C@@H](CO)N3CCCCN(S(=O)(=O)c4ccccc4F)C[C@H]23)cc1` gave XiGFP reactiv inactive, Cneo AK release inactive, DENV2 CPE rescue inactive and C2C12 statin inactive.
For Cc1ccc(Nc2c(-c3ccco3)nc3ccccn23)cc1 the results were XiGFP reactiv inactive, Cneo AK release inactive and DENV2 CPE rescue 75.
`CCCCNC(=O)C1(C)CCN1C(=O)c1cc(-c2cccs2)oc1C` (stereo not given) gave XiGFP reactiv inactive, Cneo AK release inactive, DENV2 CPE rescue 33 and C2C12 statin inactive.
For CC(=O)c1ccc(C(=O)Nc2sc3c(c2C(N)=O)CCN(Cc2ccccc2)C3)cc1 the results were XiGFP reactiv 38.7, Cneo AK release inactive, DENV2 CPE rescue inactive and C2C12 statin inactive.
CC(C)C(=O)Nc1ccc2c(c1)C(=O)N(C)[C@H]1CC[C@@H](CC(=O)NCc3ccc(F)cc3)O[C@H]1CO2 was read as XiGFP reactiv inactive, Cneo AK release inactive, DENV2 CPE rescue inactive and C2C12 statin inactive.
`C[C@H]1CN([C@@H](C)CO)C(=O)c2c(c3ccccc3n2C)-c2ccccc2CO[C@@H]1CN(C)S(=O)(=O)c1ccc(Cl)cc1` gave XiGFP reactiv inactive, Cneo AK release inactive and DENV2 CPE rescue inactive.
COc1ccc(S(=O)(=O)Nc2ccc3c(c2)C(=O)N([C@H](C)CO)C[C@@H](C)[C@@H](CN(C)S(=O)(=O)c2ccc(F)cc2)OCCCC[C@H](C)O3)cc1 was read as XiGFP reactiv inactive, Cneo AK release inactive, DENV2 CPE rescue inactive and C2C12 statin 141.
O=C(Nc1ccncc1)c1ccc(Br)cc1 was read as XiGFP reactiv inactive, Cneo AK release inactive, DENV2 CPE rescue inactive and C2C12 statin inactive.
For C[C@@H]1CN([C@H](C)CO)C(=O)c2cc(NS(C)(=O)=O)ccc2O[C@@H](C)CCCCO[C@H]1CN(C)CC1CC1 the results were XiGFP reactiv inactive, Cneo AK release inactive and DENV2 CPE rescue inactive.

Screens (PubChem BioAssay)
